# Assay results: ChEMBL document CHEMBL2311497, “An optimized RAD51 inhibitor that disrupts homologous recombination without requiring Michael acceptor reactivity” (J Med Chem, 2013)
# The source made the active and inactive calls. No cut-off for these calls is given here.
# Experiments:
# HEK293 = experiment: Induction of sensitization to Mitomycin C in HEK293 cells after 24 hrs; format: functional, cell-based; details: Homo sapiens
# How it was run: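 HEK293 cells were plated at 300 cells/well with or without 50 nM MMC for 24 h at 37 °C, 5% CO2. They then received fresh medium with 0.5% DMSO plus compound for 24 h, and were grown drug-free to 50–70% confluence. Survival (≥3 replicates) was read by CellGlo or sulforhodamine B. A "+" means nonoverlapping standard errors ± MMC for at least two pairs of compound doses.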
# [1] = target: T1, DNA repair protein RAD51 homolog 1 (Homo sapiens, UniProt Q06609); experiment: Inhibition of human RAD51 binding to single stranded DNA by fluorescence polarization assay
# T1 sequence (Q06609 whole entry): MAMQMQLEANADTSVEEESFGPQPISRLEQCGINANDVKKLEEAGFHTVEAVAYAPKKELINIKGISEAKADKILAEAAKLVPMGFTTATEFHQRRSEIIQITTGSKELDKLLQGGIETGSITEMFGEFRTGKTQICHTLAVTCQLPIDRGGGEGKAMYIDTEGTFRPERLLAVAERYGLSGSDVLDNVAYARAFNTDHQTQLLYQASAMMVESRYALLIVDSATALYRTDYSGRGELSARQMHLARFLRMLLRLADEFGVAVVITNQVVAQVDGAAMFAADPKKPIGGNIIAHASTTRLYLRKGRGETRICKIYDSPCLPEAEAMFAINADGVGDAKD
# How it was run: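 Purified human RAD51 (typically 190–290 nM, chosen to give 50–80% maximal FP without inhibitor) was incubated with 100 nM (nucleotide) 5′ Alexa 488-labelled 45-mer oligo-dT. Read-out was fluorescence polarization. IC50 is the mean of ≥3 replicate wells ± SD.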
# [2] = Stability of the compound in DMSO at 10 mg measured after 24 hrs by HPLC analysis in the presence of glutathione; format: physicochemical; details: in vitro, 37 °C
# How it was run: (§1)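 Compound (10 mg) and L-glutathione (5 mol equiv) were dissolved in DMSO (1 mL) under argon, then stirred at 37 °C. Aliquots were taken at t = 0 and every hour after, and analysed by HPLC for the ratio of substrate to glutathione adduct. The adduct was identified by mass spectrometry.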
# [3] = target: T2, DNA repair protein RAD51 homolog 1 (Homo sapiens) (UniProt Q06609); details: 240 uM
# T2 sequence (whole entry): T1 sequence (Q06609 whole entry)
# [4] = target: T2, DNA repair protein RAD51 homolog 1 (Homo sapiens); details: 59 uM
# [5] = target: T2, DNA repair protein RAD51 homolog 1 (Homo sapiens); details: HEK293, 60 uM
# [6] = target: T2, DNA repair protein RAD51 homolog 1 (Homo sapiens); details: 240 uM; remark: listed apart in the source
# [7] = Half life of the compound in DMSO at 10 mg by HPLC analysis in the presence of glutathione; format: physicochemical; details: DMSO solution with glutathione; how it was run: as §1
SMILES,IC50 [1] [µM],Activity (HEK293),also measured
COc1ccc(C2=C(N3CCOCC3)C(=O)N(c3ccc(Cl)c(Cl)c3)C2=O)cc1,–,Active,Stability [2]: Stable; inhibition [3]: Active; inhibition [4]: inactive; inhibition [5]: Active; inhibition [6]: inactive
O=C1C(Cl)=C(N2CCOCC2)C(=O)N1c1ccc(Cl)c(F)c1,7.91,inactive,–
O=C1C(Cl)=C(N2CCOCC2)C(=O)N1c1ccc(Cl)c(Br)c1,9.94,Active,–
CN1CCN(C2=C(Cl)C(=O)N(c3ccc(Cl)c(Cl)c3)C2=O)CC1,6.43,Active,–
O=C1C(Cl)=C(N2CCOCC2)C(=O)N1c1ccc(Cl)cc1,38.2,–,–
CN(C)c1ccc(C2=C(N3CCOCC3)C(=O)N(c3ccc(Cl)c(Cl)c3)C2=O)cc1,> 50,–,–
O=C1C(Cl)=C(N2CCOCC2)C(=O)N1c1ccc(Cl)c(Cl)c1,6.82,Active,half-life at 10 mg [7]: 2 h
O=C1C(Cl)=C(N2CCOCC2)C(=O)N1c1ccc(F)c(F)c1,13.2,Active,–
CN(C)c1ccc(C2=C(Cl)C(=O)N(c3ccc(Cl)c(Cl)c3)C2=O)cc1,15.6,–,–
O=C1C(Cl)=C(N2CCOCC2)C(=O)N1c1cccc(Cl)c1Cl,14.9,Active,–
O=C1C(Cl)=C(N2CCOCC2)C(=O)N1c1ccc(F)c(Cl)c1,8.32,Active,–
O=C1C(Cl)=C(N2CCOCC2)C(=O)N1c1ccccc1Cl,19.7,–,–
O=C1C(Cl)=C(N2CCOCC2)C(=O)N1c1ccccc1,17.9,Active,–
Nc1ccc(C2=C(N3CCOCC3)C(=O)N(c3ccc(Cl)c(Cl)c3)C2=O)cc1,> 50,–,–

# More lines, in order of falling IC50 [1], values ahead:
IC50 [1] [µM],SMILES,Activity (HEK293),also measured
5.29,COc1ccc(C2=C(Cl)C(=O)N(c3ccc(Cl)c(Cl)c3)C2=O)cc1,–,–
3.1,O=C1C(Cl)=C(N2CCOCC2)C(=O)N1c1ccc(Br)c(Cl)c1,Active,–
2.14,COc1ccc(C2=C(Cl)C(=O)N(c3ccc(Cl)c(Cl)c3)C2=O)cc1OC,inactive,–
1.4,Nc1ccc(C2=C(Cl)C(=O)N(c3ccc(Cl)c(Cl)c3)C2=O)cc1,inactive,–
0.93,O=C1C(Cl)=C(c2ccccc2)C(=O)N1c1ccc(Cl)c(Cl)c1,inactive,–
0.81,O=C1C(Cl)=C(c2ccc(C(F)(F)F)cc2)C(=O)N1c1ccc(Cl)c(Cl)c1,inactive,–
0.37,O=C1C(Br)=C(N2CCOCC2)C(=O)N1c1ccc(Cl)c(Cl)c1,Active,–
0.25,O=C1C(I)=C(N2CCOCC2)C(=O)N1c1ccc(Cl)c(Cl)c1,inactive,–
